This passage reports GFP response vs DMSO, GFP response relative to DMSO and GFP response, % of DMSO results from PubChem BioAssay.

Calls of active or inactive are those of the source.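 Rule for the calls, unless noted: active = GFP response above 150% of the DMSO level; inconclusive = fewer than 70 events counted for a yeast strain; inactive = the rest.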

A short description of assay [1]: hit retest on RPL19A-GFP reporter strain – cell-based, S. cerevisiae, flow cytometry, cherry picks, mother/daughter gates, confirmation (AID 2270;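 active = GFP response below 50% of the DMSO control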). Particulars: 3 h, at 10 µM, stronger effect = lower value, 100 = same GFP as DMSO wells. (In general: A flow cytometer gives signals particle by particle.)
A short description of assay [2]: yeast TOR pathway reporter LAP4-GFP change – cell-based, cherry picks, flow cytometry, mother/daughter gates, confirmation (AID 2271;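 active = GFP response above 150% of the DMSO control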;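 note: ratio of sample to DMSO plate mean so 100% equals DMSO level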). Particulars: S. cerevisiae LAP4-GFP strain, 3 h, at 10 µM, stronger effect = higher value, 100 means same as DMSO control. The method, boiled down:
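Test system: GFP-fusion yeast strain. Medium: synthetic complete (SC) yeast growth medium. Timing: 3 h treatment at 30 °C with rotation. Measured by: GFP by flow cytometry. Control set: positive rapamycin (400 ng/mL), negative DMSO.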

A short description of assay [3]: TOR pathway reporter MEP2-GFP, retest of hits – S. cerevisiae, flow cytometry GFP, cherry picks, confirmation (AID 2272;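 active = GFP response above 150% of the DMSO control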;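 note: ratio of well signal to plate DMSO mean so 100% equals DMSO level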). Particulars: S. cerevisiae MEP2-GFP strain, 3 h, at 10 µM, stronger effect = higher value.
Assay [4] in a line: yeast AGP1-GFP fluorescence change, single-dose – cell-based, flow cytometry, S. cerevisiae, cherry picks, confirmation (AID 2273).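 Note: median GFP channel fluorescence over the whole cell population gate.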 Particulars: S. cerevisiae AGP1-GFP strain, 3 h, at 10 µM.
The nature of assay [5]: TOR pathway CIT2 reporter hit retest – S. cerevisiae, GFP fusion, cherry picks, mother/daughter gates, confirmation (AID 2274). Particulars: S. cerevisiae CIT2-GFP strain, flow cytometry, 3 h, at 10 µM, stronger effect = higher value.
The mark [6] stands for this setting: measured here: daughter cell gate.
Where [7] appears, read: measured here: mother cell gate.
Setting [8] is: measured here: daughter cell gate response.
Where [9] appears, read: measured here: mother cell gate response.

With `Cc1ccc(C(=O)c2nocc2C(=O)c2cccs2)cc1`, the GFP response vs DMSO is 98.7% (inactive) in assay [1], 93.6% in assay [1] (setting [6]), 99.8% in assay [1] (setting [7]) and 95.4% (inactive) in assay [3]. The values for the GFP response relative to DMSO in assay [2], in assay [2] (setting [8]) and in assay [2] (setting [9]) were 123% (inactive), 111% and 128%, respectively. Further, the GFP response, % of DMSO in assay [4] was 89.9% (inactive); in assay [5] it was 80.6% (inactive); in assay [5] (setting [6]), 79.7%; in assay [5] (setting [7]) it was 80.5%.
With `C=CCn1c(=O)c(C(=O)Nc2ccccc2O)c(O)c2ccccc21`, the GFP response vs DMSO in assay [1] is 99.8% (inactive); in assay [1] (setting [6]), 98.9%; in assay [1] (setting [7]) it was 101%; in assay [3], 105% (inactive). Besides, the figures for the GFP response relative to DMSO in assay [2], in assay [2] (setting [8]) and in assay [2] (setting [9]) were 108% (inactive), 106% and 106%, respectively. Further, the GFP response, % of DMSO is 98.7% (inactive) in assay [4], 104% (inactive) in assay [5], 105% in assay [5] (setting [6]) and 102% in assay [5] (setting [7]).
Consider `CCn1c(=O)c(C(C)=O)c(O)c2ccccc21`, for which the GFP response vs DMSO is 104% (inactive) in assay [1], 101% in assay [1] (setting [6]), 104% in assay [1] (setting [7]) and 96.8% (inactive) in assay [3]. Besides, the GFP response relative to DMSO in assay [2] was 89.3% (inactive); in assay [2] (setting [8]) it was 87.7%; in assay [2] (setting [9]) it was 91%. Also, the GFP response, % of DMSO in assay [4] is 102% (inactive); in assay [5] it was 97.3% (inactive); in assay [5] (setting [6]), 99.2%; in assay [5] (setting [7]) it was 91.9%.
As to `CCOc1ccc(CNC(=O)CCC(=O)N2Cc3cccc(OC)c3Oc3ncccc32)cc1`, the GFP response vs DMSO is 98.2% (inactive) in assay [1], 98.6% in assay [1] (setting [6]), 99.8% in assay [1] (setting [7]) and 100% (inactive) in assay [3]. The GFP response relative to DMSO is 97.9% (inactive) in assay [2], 99.2% in assay [2] (setting [8]) and 96.1% in assay [2] (setting [9]). The GFP response, % of DMSO in assay [4] is 96.6% (inactive); in assay [5], 101% (inactive); in assay [5] (setting [6]), 101%; in assay [5] (setting [7]), 99.7%.
As for `Cc1ccc(S(=O)(=O)CC#CCOC(=O)c2ccc([N+](=O)[O-])cc2)cc1`, the GFP response vs DMSO in assay [1] is 105% (inactive); in assay [1] (setting [6]), 107%; in assay [1] (setting [7]), 103%; in assay [3], 105% (inactive). Also, the GFP response relative to DMSO in assay [2] was 140% (inactive); in assay [2] (setting [8]) it was 132%; in assay [2] (setting [9]), 148%. Further, the GFP response, % of DMSO was 111% (inactive) in assay [4], 97.2% (inactive) in assay [5], 100% in assay [5] (setting [6]) and 90.8% in assay [5] (setting [7]).
On to `Cc1ccc2[nH]cc(/C=C/c3cc[n+](C)cc3)c2c1`, for which the GFP response vs DMSO in assay [1] is 106% (inactive); in assay [1] (setting [6]), 106%; in assay [1] (setting [7]), 105%; in assay [3] it was 170% (inactive). Further, the GFP response relative to DMSO in assay [2] was 153% (active); in assay [2] (setting [8]), 156%; in assay [2] (setting [9]), 154%. The GFP response, % of DMSO in assay [4] is 116% (inactive); in assay [5], 147% (inactive); in assay [5] (setting [6]), 156%; in assay [5] (setting [7]) it was 140%.
Consider `O=C1C2C3C=CC(CNS(=O)(=O)c4ccccc4[N+](=O)[O-])(O3)C2C(=O)N1c1ccccc1` (configuration not stated), for which the GFP response vs DMSO in assay [1] was 97.6% (inactive); in assay [1] (setting [6]), 97.3%; in assay [1] (setting [7]), 97.3%; in assay [3], 101% (inactive). For the same compound, the values for the GFP response relative to DMSO in assay [2], in assay [2] (setting [8]) and in assay [2] (setting [9]) were 98.6% (inactive), 99.7% and 98.2%, respectively. Also, the GFP response, % of DMSO in assay [4] was 101% (inactive); in assay [5] it was 107% (inactive); in assay [5] (setting [6]), 106%; in assay [5] (setting [7]), 107%.
As for `Nc1ccc(C(=O)N/N=C/c2ccccc2)cc1`, the GFP response vs DMSO in assay [1] is 105% (inactive); in assay [1] (setting [6]), 102%; in assay [1] (setting [7]), 106%; in assay [3] it was 101% (inactive). The GFP response relative to DMSO is 102% (inactive) in assay [2], 99.1% in assay [2] (setting [8]) and 102% in assay [2] (setting [9]). In addition, the GFP response, % of DMSO was 108% (inactive) in assay [4], 100% (inactive) in assay [5], 101% in assay [5] (setting [6]) and 99.3% in assay [5] (setting [7]).
As for `CCN=C(NCC)SC1CC(=O)N(c2cccc(OCC)c2)C1=O` (configuration not stated), the GFP response vs DMSO in assay [1] is 99.2% (inactive); in assay [1] (setting [6]) it was 97.1%; in assay [1] (setting [7]), 98.4%; in assay [3] it was 100% (inactive). Besides, the results for the GFP response relative to DMSO in assay [2], in assay [2] (setting [8]) and in assay [2] (setting [9]) were 101% (inactive), 99.2% and 98.3%, respectively. For the same compound, the GFP response, % of DMSO in assay [4] was 101% (inactive); in assay [5], 103% (inactive); in assay [5] (setting [6]), 103%; in assay [5] (setting [7]), 102%.
On to `COC(=O)NC1CCC(CC2CCC(NC(=O)OC)CC2)CC1` (configuration not stated), for which the GFP response vs DMSO in assay [1] was 99% (inactive); in assay [1] (setting [6]) it was 98.9%; in assay [1] (setting [7]), 99.4%; in assay [3], 100% (inactive). Further, the figures for the GFP response relative to DMSO in assay [2], in assay [2] (setting [8]) and in assay [2] (setting [9]) were 92.8% (inactive), 92.8% and 92.9%, respectively. In addition, the GFP response, % of DMSO in assay [4] is 94.7% (inactive); in assay [5], 103% (inactive); in assay [5] (setting [6]), 105%; in assay [5] (setting [7]), 103%.
As to `O=C(NCc1ccncc1)C12CC3CC(CC(Cl)(C3)C1)C2`, the GFP response vs DMSO in assay [1] was 96.2% (inactive); in assay [1] (setting [6]), 98.1%; in assay [1] (setting [7]) it was 96.8%; in assay [3], 99% (inactive). Also, the GFP response relative to DMSO is 97% (inactive) in assay [2], 95.9% in assay [2] (setting [8]) and 96.2% in assay [2] (setting [9]). For the same compound, the GFP response, % of DMSO was 99.8% (inactive) in assay [4], 105% (inactive) in assay [5], 105% in assay [5] (setting [6]) and 103% in assay [5] (setting [7]).
Turning to `CCC(=O)N/C(N)=N/c1nc2ccccc2o1`, the GFP response vs DMSO is 83.5% (inactive) in assay [1], 85.1% in assay [1] (setting [6]), 84.8% in assay [1] (setting [7]) and 109% (inactive) in assay [3]. The GFP response relative to DMSO in assay [2] was 110% (inactive); in assay [2] (setting [8]), 106%; in assay [2] (setting [9]), 112%. Besides, the GFP response, % of DMSO is 96.2% (inactive) in assay [4], 98.3% (inactive) in assay [5], 97.2% in assay [5] (setting [6]) and 99.7% in assay [5] (setting [7]).
Turning to `Cc1ccc(/C=C/C(=O)c2ccccc2)cc1`, the GFP response vs DMSO was 97.4% (inactive) in assay [1], 96.7% in assay [1] (setting [6]), 98.3% in assay [1] (setting [7]) and 99.5% (inactive) in assay [3]. Besides, the GFP response relative to DMSO in assay [2] was 100% (inactive); in assay [2] (setting [8]), 102%; in assay [2] (setting [9]), 99.5%. Also, the GFP response, % of DMSO in assay [4] is 102% (inactive); in assay [5], 102% (inactive); in assay [5] (setting [6]), 100%; in assay [5] (setting [7]), 99.1%.
With `CCC(C(=O)O)n1nc(-c2ccccc2)c2cc(Cl)ccc21` (configuration not stated), the GFP response vs DMSO in assay [1] is 98.7% (inactive); in assay [1] (setting [6]), 98.4%; in assay [1] (setting [7]), 98.2%; in assay [3], 99.3% (inactive). Besides, the GFP response relative to DMSO in assay [2] was 98.9% (inactive); in assay [2] (setting [8]), 96%; in assay [2] (setting [9]), 99.5%. Besides, the GFP response, % of DMSO in assay [4] was 102% (inactive); in assay [5] it was 101% (inactive); in assay [5] (setting [6]), 99.3%; in assay [5] (setting [7]) it was 102%.
Consider `N#C/C(=C\c1c(N2CCCCC2)nc2ccccn2c1=O)C(=O)NCc1ccco1`, for which the GFP response vs DMSO in assay [1] was 98.7% (inactive); in assay [1] (setting [6]), 98.8%; in assay [1] (setting [7]), 99.5%; in assay [3], 97.5% (inactive). Moreover, the GFP response relative to DMSO was 97.7% (inactive) in assay [2], 97.9% in assay [2] (setting [8]) and 96.5% in assay [2] (setting [9]). The GFP response, % of DMSO in assay [4] was 99.7% (inactive); in assay [5] it was 99.3% (inactive); in assay [5] (setting [6]) it was 100%; in assay [5] (setting [7]), 96.8%.
For `C/C(=N\NC(=O)COc1ccccc1-c1ccccc1)c1ccccn1`, the GFP response vs DMSO was 101% (inactive) in assay [1], 99.1% in assay [1] (setting [6]), 102% in assay [1] (setting [7]) and 96.6% (inactive) in assay [3]. The GFP response relative to DMSO was 145% (inactive) in assay [2], 136% in assay [2] (setting [8]) and 162% in assay [2] (setting [9]). The GFP response, % of DMSO in assay [4] was 94.5% (inactive); in assay [5], 102% (inactive); in assay [5] (setting [6]) it was 106%; in assay [5] (setting [7]), 97.7%.
On to `COc1cc(NC(=O)c2cccs2)ccc1NC(=O)c1cc2ccccc2o1`, for which the GFP response vs DMSO is 97% (inactive) in assay [1], 96.9% in assay [1] (setting [6]), 98.7% in assay [1] (setting [7]) and 100% (inactive) in assay [3]. Also, the GFP response relative to DMSO in assay [2] was 96.7% (inactive); in assay [2] (setting [8]) it was 99.2%; in assay [2] (setting [9]), 95.1%. In addition, the GFP response, % of DMSO in assay [4] is 99.9% (inactive); in assay [5], 101% (inactive); in assay [5] (setting [6]) it was 101%; in assay [5] (setting [7]), 101%.
